Test results as given in paper PMC4743058 (Genes & Development, 2016).
Where a SMILES comes first, the peptide text is derived from it. The star is where a group is joined. Cbz = O=C(OCc1ccccc1)*

Assays:
Hs-p53 = Hs-p53 degradation in p53/Mdm2 double-knockout cells; format: cell-based, human; expressed in mouse embryonic fibroblasts; details: 4 h before harvest, Western blot
Lj-p53 = Lj-p53 degradation in p53/Mdm2 double-knockout cells; format: cell-based; details: 4 h before harvest, Western blot, lane 4
Hs-p53–Lj-Mdm2^Nterm = experiment: In vitro pull-down of Hs-p53 by Lj-Mdm2Nterm in presence of inhibitor; format: binding, human p53; lamprey (Lethenteron japonicum) Mdm2; details: in vitro translated proteins, inhibitor 30 min, Fig. 7A lanes 4–6
Lj-p53–Lj-Mdm2^Nterm = experiment: In vitro pull-down of Lj-p53 by Lj-Mdm2Nterm in presence of inhibitor; format: binding, lamprey (Lethenteron japonicum); details: Fig. 7A
Outline: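 Anti-HA antibody (1 µg per 10 µL Protein G beads, 1 h in PBST–3% BSA) captured in vitro translated HA-tagged Mdm2 N-terminal bait (30 min, rotating). Test compound was added at the required concentrations for 30 min, with DMSO as control. In vitro translated Flag-Lj-p53 was then added for 1 h. Beads were washed, and eluates were heated 5 min at 95°C, run on SDS-PAGE and immunoblotted with HRP anti-Flag.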

Hs-p53–HDM2^Nterm = experiment: In vitro pull-down of Hs-p53 by HDM2Nterm in presence of inhibitor; format: binding, human; details: in vitro translated proteins, inhibitor 30 min, Fig. 7A lanes 1–3

| block of binding of Hs-p53 to Lj-Mdm2Nterm (Hs-p53–Lj-Mdm2^Nterm) | block of binding of Lj-p53 to Lj-Mdm2Nterm (Lj-p53–Lj-Mdm2^Nterm; in vitro translated proteins, inhibitor 30 min) | interaction with the p53-binding pocket in Lj-Mdm2Nterm (Lj-p53–Lj-Mdm2^Nterm; inferred from pull-down) | Compound | block of Lj-Mdm2-mediated Hs-p53 degradation by proteasome inhibitor (Hs-p53) | block of Lj-Mdm2-mediated Lj-p53 reduction by proteasome inhibitor (Lj-p53) | block of binding of Hs-p53 to HDM2Nterm (Hs-p53–HDM2^Nterm) |
| --- | --- | --- | --- | --- | --- | --- |
| – | – | – | CC(C)C[C@@H](C=O)NC(=O)[C@H](CC(C)C)NC(=O)[C@H](CC(C)C)NC(=O)OCc1ccccc1 [MG132] (Cbz-Leu-Leu-Leu-aldehyde) | only partially blocked | partially blocked | – |
| not by Nutlin | not by Nutlin | interacts poorly, if at all | Nutlin | – | – | could block the binding of Hs-p53 to HDM2^Nterm |
